Active and inactive are the calls of the source. The calls are words filed in the database; no cut-off is given here.

The half-life is how long it takes for the measured level to halve.

The nature of data set [1]: Half life in 0.05 M phosphate buffer of pH 7.3 at 25 degC by spectrophotometric analysis. It counts as physicochemical.
In data set [2] the target is T1, Neutrophil elastase (Homo sapiens) (UniProt P08246).
T1 sequence (whole entry): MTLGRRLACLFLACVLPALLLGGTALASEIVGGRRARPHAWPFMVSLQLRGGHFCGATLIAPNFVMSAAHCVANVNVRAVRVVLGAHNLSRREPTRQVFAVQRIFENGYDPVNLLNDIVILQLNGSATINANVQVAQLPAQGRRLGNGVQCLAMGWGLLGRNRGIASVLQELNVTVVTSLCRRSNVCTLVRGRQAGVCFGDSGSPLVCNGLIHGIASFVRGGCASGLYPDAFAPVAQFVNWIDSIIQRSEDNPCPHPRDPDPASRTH
As to the kind of experiment: Inhibition of human neutrophil elastase at 50 uM using N-methylsuccinyl-Ala-Ala-Pro-Val-7-amino-4-methylcoumarin as substrate measured every 30 secs for 10 mins by fluorescence assay. The method in brief: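 HNE (20 mU/mL) in 200 mM Tris-HCl pH 7.5 with 0.01% BSA and 0.05% Tween-20. Compound from 5 mM DMSO stock, 1% DMSO final, tested up to 50 µM. Reaction started with 25 µM final substrate. Fluorescence read at ex 355/em 460 nm, 25 °C. No inhibition at 50 µM is reported as N.A.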

Consider `Cc1ccc(C(=O)n2cc(C#N)c3cccnc32)cc1`, for which, in data set [1], the half-life is 2.6 h.
Still for that read-out and setting: the figure for `CCOC(=O)c1cn(C(=O)c2cccc(C)c2)c2ncccc12` is 3.5 h.
As to `N#Cc1cn(CC(=O)Nc2ccccc2)c2ncccc12`, the inhibition entry in data set [2] is “inactive”.
With `N#Cc1cn(C(=O)C2CC2)c2ncccc12`, in data set [1], the half-life was 6.8 h.
`Cc1cccc(C(=O)n2cc(-c3nc(C)no3)c3cccnc32)c1` had a half-life in data set [1] of 2.4 h.
Turning to `Cc1cccc(C(=O)n2cc(C#N)c3cccnc32)c1`, the half-life in data set [1] was 1.9 h.
For the compound `CCOC(=O)c1cn(CC(=O)Nc2ccccc2)c2ncccc12`, in data set [2], the inhibition entry is “inactive”.
For the compound `CCOC(=O)c1cn(C(=O)C2CC2)c2ncccc12`, in data set [1], the half-life is 14.4 h.
In the case of `Cc1cccc(C(=O)n2cc(-c3ccsc3)c3cccnc32)c1`, the inhibition entry in data set [2] is “inactive”.
`Cc1cccc(C(=O)n2cc([N+](=O)[O-])c3cccnc32)c1` gave a half-life in data set [1] of 0.4 h.
As for `CCCCC(=O)n1cc(C#N)c2cccnc21`, the half-life in data set [1] is 1.9 h.
Still for that read-out and setting: for `Cc1cccc(C(=O)n2cc(C(=O)Nc3ccccc3)c3cccnc32)c1` the value was 3.4 h.
In the case of `Cn1cc(C(=O)Nc2ccccc2)c2cccnc21`, in data set [2], the inhibition entry was “inactive”.
In the case of `CCOC(=O)c1cn(C(=O)c2ccc(C)cc2)c2ncccc12`, the half-life in data set [1] was 4.3 h.
On to `Cc1cccc(C(=O)n2ccc3cccnc32)c1`, for which, in data set [2], the inhibition result is “inactive”.

For the origin of these results see ChEMBL document CHEMBL4261628, “1H-pyrrolo[2,3-b]pyridine: A new scaffold for human neutrophil elastase (HNE) inhibitors” (Bioorg Med Chem, 2018).
